{"data": "Published values collected from several papers", "target": "Histamine H3 receptor (HRH3, Homo sapiens, UniProt Q9Y5N1)", "note": "Compare with care: the assays were run in different laboratories."}
{"SMILES": "COc1ccc(-n2nc(OCCCN3CCCCC3)ccc2=O)cc1", "assay": "ligand displacement", "setting": "1 µM", "inhibition": "23.3%"}
{"SMILES": "CCS(=O)(=O)c1cc2cc(C[C@](O)(CC(C)(C)c3ccc(F)cc3C(N)=O)C(F)(F)F)[nH]c2cn1", "assay": "ligand displacement", "setting": "10 µM", "inhibition": "11.7%"}
{"SMILES": "CN1CCN(CCCOc2ccc(=O)n(-c3ccc(Cl)c(Cl)c3)n2)CC1", "assay": "ligand displacement", "setting": "1 µM", "inhibition": "38.2%"}
{"SMILES": "CCN(Cc1ccccc1C(F)(F)F)C(=O)C1CCN(S(=O)(=O)c2ccc3[nH]ncc3c2)CC1", "assay": "ligand displacement, radioligand", "setting": "10 µM", "inhibition": "6%"}
{"SMILES": "O=C(c1ccc(F)cc1)N(Cc1ccccc1)C1CCCCC1", "assay": "cell-free assay", "setting": "10 µM", "inhibition": "15%"}
{"SMILES": "N#Cc1cc(Cn2c(N3CCCC3)nc3ccccc32)ccc1F", "assay": "ligand displacement", "setting": "10 µM", "inhibition": "1.97%"}
{"SMILES": "CC(=O)Nc1ncc(CN2CCC[C@H](Cc3cc(C)nc(C)c3)C2)s1", "assay": "ligand displacement", "setting": "10 µM", "inhibition": "10.8%"}
{"SMILES": "CCCNc1nc2ccccc2n1Cc1ccc(Cl)cc1", "assay": "ligand displacement", "setting": "10 µM", "inhibition": "-5.56%"}
{"SMILES": "CCN(CC)c1ccc(C2Nc3ccc(C(=O)c4ccccc4)cc3NC3=C2C(=O)CC(C)(C)C3)cc1 (stereo not drawn)", "assay": "ligand displacement, radioligand", "setting": "10 µM", "inhibition": "43%"}
